This note sets out measurements from ChEMBL document CHEMBL1145905, “Design and synthesis of novel dimeric morphinan ligands for kappa and micro opioid receptors” (J Med Chem, 2003).

The source made the active and inactive calls. No cut-off for these calls is given here.

The target of assay [1] is T1, Kappa-type opioid receptor (Homo sapiens, UniProt P41145). The assay is described as follows: Maximal percent inhibitory activity in stimulating [35S]-GTP-gamma S binding mediated by the Opioid receptor kappa 1 in chinese Hamster Ovary (CHO) cell membranes; No Effect. It is filed as functional. In short, it runs like this: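 Antagonist mode: human κ-CHO membranes (15 μg protein) with 100 nM U50,488 plus varying compound concentrations, 3 μM GDP, […] [35S]GTPγS, 60 min at 30 °C, pH 7.4 buffer with Mg2+/NaCl/EGTA; filtration, counting.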
T1 sequence (P41145 whole entry): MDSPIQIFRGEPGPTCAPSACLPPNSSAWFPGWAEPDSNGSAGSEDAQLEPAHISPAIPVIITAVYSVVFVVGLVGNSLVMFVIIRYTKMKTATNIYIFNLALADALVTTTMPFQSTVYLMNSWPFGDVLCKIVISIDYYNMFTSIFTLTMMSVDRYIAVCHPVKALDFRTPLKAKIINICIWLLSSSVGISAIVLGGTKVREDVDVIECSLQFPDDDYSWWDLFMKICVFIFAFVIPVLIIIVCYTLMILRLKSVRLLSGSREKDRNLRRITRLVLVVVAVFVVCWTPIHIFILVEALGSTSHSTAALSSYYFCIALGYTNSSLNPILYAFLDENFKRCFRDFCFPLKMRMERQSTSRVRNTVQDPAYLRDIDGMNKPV

The target in assay [2] is T2, Mu-type opioid receptor (Homo sapiens, UniProt P35372). Briefly: Percent maximal stimulation in [35S]-GTP-gamma S binding assay mediated by the Opioid receptor mu 1 in chinese Hamster Ovary (CHO)membranes. A general note: GTPγS is a poorly hydrolysed GTP analogue; its binding reports G protein activation.
T2 sequence (P35372 whole entry): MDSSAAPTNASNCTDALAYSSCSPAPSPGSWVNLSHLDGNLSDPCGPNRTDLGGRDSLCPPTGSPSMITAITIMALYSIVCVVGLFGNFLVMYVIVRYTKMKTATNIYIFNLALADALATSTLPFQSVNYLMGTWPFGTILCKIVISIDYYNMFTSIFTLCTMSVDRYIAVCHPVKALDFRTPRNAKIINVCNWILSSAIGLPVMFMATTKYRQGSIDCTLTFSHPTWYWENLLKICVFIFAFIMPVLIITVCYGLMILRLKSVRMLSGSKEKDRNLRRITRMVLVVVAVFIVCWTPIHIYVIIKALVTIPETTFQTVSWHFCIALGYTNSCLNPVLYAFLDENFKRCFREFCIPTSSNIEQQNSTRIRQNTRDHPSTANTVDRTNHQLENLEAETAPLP
For assay [3], the target named is T1, Kappa-type opioid receptor. Briefly: Percent maximal stimulation in [35S]-GTP-gamma S binding assay mediated by the Opioid receptor kappa 1 in chinese Hamster Ovary (CHO)membranes. It is filed as functional.
The target of assay [4] is T1, Kappa-type opioid receptor. The assay is described as follows: Inhibitory activity against Opioid receptor kappa 1 in chinese Hamster Ovary (CHO) cell membranes was determined using [3H]U-69593 radioligand.
The target in assay [5] is T2, Mu-type opioid receptor. Briefly: Inhibitory activity against Opioid receptor mu 1 in chinese Hamster Ovary (CHO) cells membranes was determined using [3H]-DAMGO radioligand. It is filed as cell-based.
The target in assay [6] is Delta-type opioid receptor (Homo sapiens, UniProt P41143). The assay is described as follows: Inhibitory activity against Opioid receptor delta 1 in chinese Hamster Ovary (CHO) cell membranes was determined using [3H]naltrindole radioligand.
Sequence of Delta-type opioid receptor (P41143 whole entry): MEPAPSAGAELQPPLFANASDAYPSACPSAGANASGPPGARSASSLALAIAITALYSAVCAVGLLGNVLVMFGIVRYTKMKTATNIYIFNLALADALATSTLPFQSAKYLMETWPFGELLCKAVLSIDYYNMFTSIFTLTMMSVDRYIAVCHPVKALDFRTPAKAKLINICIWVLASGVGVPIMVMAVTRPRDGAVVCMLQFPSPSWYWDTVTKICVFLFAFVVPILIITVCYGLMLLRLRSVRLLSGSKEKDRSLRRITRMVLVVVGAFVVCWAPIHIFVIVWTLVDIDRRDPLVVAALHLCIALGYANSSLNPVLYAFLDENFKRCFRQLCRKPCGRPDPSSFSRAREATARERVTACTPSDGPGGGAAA
Assay [7] addresses T2, Mu-type opioid receptor. The assay is described as follows: Inhibitory activity was determined in stimulating [35S]-GTP-gamma S binding mediated by the Opioid receptor mu 1 in chinese Hamster Ovary (CHO)membranes.
Assay [8] has as its target T2, Mu-type opioid receptor. Briefly: Maximal percent inhibitory activity was determined in stimulating [35S]-GTP-gamma S binding mediated by the Opioid receptor mu 1 in chinese Hamster Ovary (CHO) cell membranes. In short, it runs like this: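 Antagonist mode: human μ-CHO membranes (7.5 μg protein) with 200 nM DAMGO plus varying compound concentrations, 3 μM GDP, […] [35S]GTPγS, 60 min at 30 °C, pH 7.4 buffer with Mg2+/NaCl/EGTA; filtration, counting.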

Assay [9] deals with T1, Kappa-type opioid receptor. The assay is described as follows: Inhibitory activity in stimulating [35S]-GTP-gamma S binding mediated by the Opioid receptor kappa 1 in chinese Hamster Ovary (CHO) cell membranes was determined. It is filed as functional.
Assay [10] deals with Opioid receptors; delta & kappa (Homo sapiens) (UniProt P41145+P41143). Briefly: Selective inhibitory activity was determined against kappa & delta opioid receptor in chinese Hamster Ovary (CHO) cell membranes.
Sequence of Opioid receptors; delta & kappa (Homo sapiens) (P41143 whole entry, looked up): as the sequence (P41143 whole entry) above
Sequence of Opioid receptors; delta & kappa (Homo sapiens) (P41145 whole entry, looked up): as the sequence (P41145 whole entry) above
Assay [11] concerns the target Opioid receptors; mu & kappa (Homo sapiens) (UniProt P41145+P35372). Briefly: Selective inhibitory activity was determined against kappa & mu opioid receptor in chinese Hamster Ovary (CHO) cell membranes.
The target in assay [12] is T2, Mu-type opioid receptor.

Sequence of Opioid receptors; mu & kappa (Homo sapiens) (P35372 whole entry, looked up): as the sequence (P35372 whole entry) above
Sequence of Opioid receptors; mu & kappa (Homo sapiens) (P41145 whole entry, looked up): as the sequence (P41145 whole entry) above

Broadly, the Emax is the maximal effect, on the per cent scale that the assay sets. The term Ki denotes a dissociation constant, usually derived from enzyme kinetics or from competition with a known ligand. For orientation: IC50 means the concentration needed to halve the response being measured. Read a high IC50 as lower potency. Usually EC50 stands for the concentration at which the effect is half-maximal. `O=C(CCCCCCCCC(=O)Oc1ccc2c(c1)[C@@]13CCCC[C@H]1[C@@H](C2)N(CC1CCC1)CC3)Oc1ccc2c(c1)[C@@]13CCCC[C@H]1[C@@H](C2)N(CC1CCC1)CC3`: the NE entry in assay [1] was “inactive”. The figures for the Emax in assay [2] and in assay [3] were 50% and 60%, respectively. For the same compound, the inhibition constant (Ki) in assay [4] amounted to 0.049 nM; in [5], 0.09 nM; in assay [6], 4.2 nM. In addition, the IC50 in assay [7] was found to be 16 nM. In assay [8], this compound came in with an Imax of 60%. For the same compound, the EC50 came to 0.85 nM in assay [9] and 1.3 nM in assay [12]. Besides, the Selectivity in assay [10] was determined as 90; in assay [11], 2.

Turning to `COC(=O)CCCCCCCCC(=O)Oc1ccc2c(c1)[C@@]13CCCC[C@H]1[C@@H](C2)N(CC1CCC1)CC3`, the NT result in assay [1] is “inactive”. In addition, the values for the Emax in assay [2] and in assay [3] were 60% and 90%, respectively. In addition, the inhibition constant (Ki) was 0.07 nM in assay [4], 0.23 nM in assay [5] and 44 nM in [6]. Moreover, the IC50 in assay [7] was 130 nM. In assay [8], this compound came in with an Imax of 50%. For the same compound, the EC50 in assay [9] turned out to be 5.7 nM; in [12], 8 nM. For the same compound, the Selectivity in assay [10] was 630; in assay [11], 3.

`c1cc2c(cc1OCCCCCCCCCCOc1ccc3c(c1)[C@@]14CCCC[C@H]1[C@@H](C3)N(CC1CCC1)CC4)[C@@]13CCCC[C@H]1[C@@H](C2)N(CC1CCC1)CC3`: the Ki came out at 120 nM in assay [4], 66 nM in assay [5] and 2500 nM in assay [6]. In addition, the Selectivity in [10] turned out to be 20; in [11] it was 0.5.

Consider `Oc1ccc2c(c1)[C@@]13CCCC[C@H]1[C@@H](C2)N(CC1CC1)CC3`, for which the Imax in [8] was 50%.

Take `O=C(Oc1ccc2c(c1)[C@@]13CCCC[C@H]1[C@@H](C2)N(CC1CCC1)CC3)c1cccc(C(=O)Oc2ccc3c(c2)[C@@]24CCCC[C@H]2[C@@H](C3)N(CC2CCC2)CC4)c1`: the values for the Ki in [4], in assay [5] and in assay [6] were 3.4 nM, 3.3 nM and 920 nM, respectively. Moreover, the Selectivity in assay [10] is 270; in assay [11], 1.

`c1cc2c(cc1OCCCCOc1ccc3c(c1)[C@@]14CCCC[C@H]1[C@@H](C3)N(CC1CCC1)CC4)[C@@]13CCCC[C@H]1[C@@H](C2)N(CC1CCC1)CC3`: the Ki in assay [4] amounted to 18 nM; in assay [5], 29 nM; in assay [6], 730 nM. In addition, the Selectivity in assay [10] is 40; in [11] it was 2.

`CN1CC[C@]23CCCC[C@H]2[C@H]1Cc1ccc(O)cc13` [LEVORPHANOL]: the affinity in assay [4] corresponds to a Ki of 2.3 nM.

In assay [4], `Oc1ccc2c(c1)[C@@]13CCCC[C@H]1[C@@H](C2)N(CC1CCC1)CC3` [BUTORPHAN] came in with a Ki of 0.079 nM. In assay [9], this compound gave an EC50 of 1.3 nM.

Consider `O=C(Oc1ccc2c(c1)[C@@]13CCCC[C@H]1[C@@H](C2)N(CC1CCC1)CC3)c1ccc(C(=O)Oc2ccc3c(c2)[C@@]24CCCC[C@H]2[C@@H](C3)N(CC2CCC2)CC4)cc1`, for which the Ki in assay [4] came to 4.2 nM; in assay [5], 4.7 nM; in assay [6], 400 nM. Also, the Selectivity in assay [10] came out at 100; in [11], 1.

On to `O=C(Oc1ccc2c(c1)[C@@]13CCCC[C@H]1[C@@H](C2)N(CC1CCC1)CC3)[C@H]1C[C@H]1C(=O)Oc1ccc2c(c1)[C@@]13CCCC[C@H]1[C@@H](C2)N(CC1CCC1)CC3`, for which the Ki in [4] came out at 0.17 nM; in [5] it was 0.28 nM; in [6], 16 nM. Moreover, the Selectivity in [10] was determined as 90; in assay [11] it was 2.

As to `Oc1ccc2c(c1)[C@@]13CCCC[C@H]1[C@@H](C2)N(CCCCCCN1CC[C@]24CCCC[C@H]2[C@H]1Cc1ccc(O)cc14)CC3`, the Ki in assay [4] stood at 50 nM; in assay [5], 52 nM; in assay [6], 370 nM. Moreover, the Selectivity in assay [10] was 7; in assay [11], 1.

Regarding `O=C(CCCCCCCCC(=O)Oc1ccc2c(c1)[C@@]13CCCC[C@H]1[C@@H](C2)N(CC1CC1)CC3)Oc1ccc2c(c1)[C@@]13CCCC[C@H]1[C@@H](C2)N(CC1CC1)CC3`, the maximal response (Emax) worked out at 30% in assay [2] and 90% in assay [3]. For the same compound, the Ki in [4] amounted to 0.41 nM; in assay [5] it was 0.93 nM; in assay [6], 32 nM. In assay [7], this compound had an IC50 of 90 nM. The compound further gave an Imax in assay [8] of 100%. The same compound displayed an EC50 in [9] of 4.9 nM. Besides, the Selectivity in assay [10] is 80; in assay [11], 2.

With `O=C(CCCCCCC(=O)Oc1ccc2c(c1)[C@@]13CCCC[C@H]1[C@@H](C2)N(CC1CCC1)CC3)Oc1ccc2c(c1)[C@@]13CCCC[C@H]1[C@@H](C2)N(CC1CCC1)CC3`, the NE result in [1] is “inactive”. The Emax in [2] is 60%; in [3] it was 80%. Further, the Ki amounted to 0.65 nM in [4], 0.89 nM in [5] and 24 nM in [6]. The IC50 in assay [7] came to 90 nM. Moreover, the Imax in assay [8] came to 100%. Moreover, the results for the EC50 in assay [9] and in assay [12] were 11 nM and 10 nM, respectively. Besides, the values for the Selectivity in assay [10] and in assay [11] were 37 and 1, respectively.

As for `O=C(CCCCCCCC(=O)Oc1ccc2c(c1)[C@@]13CCCC[C@H]1[C@@H](C2)N(CC1CCC1)CC3)Oc1ccc2c(c1)[C@@]13CCCC[C@H]1[C@@H](C2)N(CC1CCC1)CC3`, the NE result in assay [1] was “inactive”. Further, the values for the Emax in assay [2] and in assay [3] were 57% and 80%, respectively. For the same compound, the Ki in assay [4] was 0.59 nM; in [5], 0.97 nM; in [6] it was 21 nM. Besides, in assay [7], the IC50 came to 360 nM. For the same compound, in assay [8], the Imax is 54%. Besides, the EC50 in [9] was determined as 15 nM; in assay [12] it was 11 nM. The Selectivity in [10] came out at 35; in assay [11], 2.

For `Oc1ccc2c(c1)[C@@]13CCCC[C@H]1[C@@H](C2)N(CCCN1CC[C@]24CCCC[C@H]2[C@H]1Cc1ccc(O)cc14)CC3`, the Ki stood at 24 nM in assay [4], 48 nM in [5] and 600 nM in assay [6]. The Selectivity in [10] was 25; in [11] it was 2.

As to `O=C(CCCCCCCCCCC(=O)Oc1ccc2c(c1)[C@@]13CCCC[C@H]1[C@@H](C2)N(CC1CCC1)CC3)Oc1ccc2c(c1)[C@@]13CCCC[C@H]1[C@@H](C2)N(CC1CCC1)CC3`, the NE entry in assay [1] was “inactive”. The Emax is 14% in assay [2] and 90% in assay [3]. For the same compound, the values for the Ki in assay [4], in assay [5] and in assay [6] were 1.1 nM, 1.8 nM and 82 nM, respectively. The compound also showed a concentration for half-maximal inhibition (IC50) in [7] of 100 nM. This compound also showed an Imax in [8] of 60%. In [9], a half-maximal response (EC50) required 8.1 nM. Further, the Selectivity in assay [10] turned out to be 75; in assay [11], 2.

Turning to `O=C(CCC(=O)Oc1ccc2c(c1)[C@@]13CCCC[C@H]1[C@@H](C2)N(CC1CCC1)CC3)Oc1ccc2c(c1)[C@@]13CCCC[C@H]1[C@@H](C2)N(CC1CCC1)CC3`, the NE entry in assay [1] is “inactive”. The figures for the Emax in [2] and in assay [3] were 50% and 70%, respectively. The Ki is 0.076 nM in [4], 0.16 nM in assay [5] and 9.4 nM in assay [6]. Besides, the IC50 in assay [7] was found to be 170 nM. For the same compound, the Imax in assay [8] is 50%. Also, the EC50 in assay [9] came to 4.5 nM; in assay [12] it was 7.4 nM. The figures for the Selectivity in assay [10] and in [11] were 120 and 2, respectively.

Turning to `O=C(CCC(=O)Oc1ccc2c(c1)[C@@]13CCCC[C@H]1[C@@H](C2)N(CC1CC1)CC3)Oc1ccc2c(c1)[C@@]13CCCC[C@H]1[C@@H](C2)N(CC1CC1)CC3`, the Emax in assay [2] was determined as 10%; in [3], 70%. The Ki in assay [4] amounted to 0.1 nM; in assay [5], 0.14 nM; in assay [6] it was 3.8 nM. The compound also showed an IC50 in assay [7] of 1.8 nM. In assay [8], the Imax is 60%. Also, in assay [9], a half-maximal response (EC50) required 3.3 nM. The Selectivity in assay [10] is 40; in assay [11] it was 1.

For `O=C(CCCC(=O)Oc1ccc2c(c1)[C@@]13CCCC[C@H]1[C@@H](C2)N(CC1CCC1)CC3)Oc1ccc2c(c1)[C@@]13CCCC[C@H]1[C@@H](C2)N(CC1CCC1)CC3`, the inhibitory constant (Ki) in assay [4] worked out at 1.2 nM; in [5] it was 3.3 nM; in assay [6], 80 nM. Also, the Selectivity in assay [10] was 70; in assay [11], 3.
